B1: tRNA (parent)
chain: GUUCCGUUGGCGUAAUGGUAACGCGUCUCCCUCCUAAGGAGAAGACUGCGGGUUCGAGUCCCGUACGGAACG

Fewer inactive variants are shown than the library holds.

This data set covers variants of B1. The data set is described as follows: yeast fitness relative to wild type (ratio to wild type); higher = fitter; tRNA-Arg(CCU), competitive growth, 37 C, YPD. The procedure, abridged: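 Start and end populations of a pooled competition were compared by 100-nucleotide paired-end sequencing of gene amplicons. The Saccharomyces cerevisiae strains carried tRNA-Arg(CCU) gene variants at the native genomic locus, synthesised with a 3% per-site mutation rate at 69 sites, and competed in YPD at 37°C for 24 hours in six parallel replicates. Darwinian fitness relative to wild type was based on the change in genotype frequencies. Genotypes required ≥ 100 starting reads, and estimates < 0.5 were set to 0.5.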
Turning to GCUACGUUGGCGUAAUGGUAACGCGUCUCCCUCCUAAGGAGAAGACUGCGGGUUCGAGUCCCGUACGGAACG, the yeast fitness is 0.877.

Take GUUCCGUUGGCGUAAUGGUAACGCGUCGCCCUCCUAAGGAGAAGACUGCGGGUUCGAGUCGCGUACGGAACG: the yeast fitness is 0.634.

For the variant GUUCCGUUGGCGUAAUGGUAACGCGUCUCCCUCCUAGGGAGAAGACUGCGGGUUCGAGUUCCGUACGGAACG, the yeast fitness worked out at 0.631.

Regarding GUUCCGUUGGCGUCAUGGUAACGCGUCUCCUUCCUAAGGUGAAGACUGCGGGUUCGGGUCCCGUACGGAACG, the yeast fitness stood at 0.53.

For the variant GUUCCGUUGGCGUAAUGCUAACGCCUCGCCCUCCUAAGGAGGAGACUGUGGGUUCGUGUCCCGUACGGAACG, the yeast fitness came to 0.557.

Consider GUUCUGUUGGCGUAAUGGUAACGCGUCUCCCUGCUAAAGAGAAGACUGCGGGUUCGAGUACCGUACGGAACG, for which the yeast fitness worked out at 0.542.

For GUUCCGUUGGCGUAAUGGUAAGGCGUCUCCCUCCAAAGGAGAAGACCGCGGGUUUGAGUCCCGUACGGAACG, the yeast fitness is at most 0.5.

On to GUUCCGUUGGCGUAAUGGUAACGCGUGUCCCUGCUAAGAAGAAGAUUGCGGGUUCGAGUGCCGUACGGAACG, for which the yeast fitness is at most 0.5.

GUUCAGUUGGCGUAAUGGUAACGCGUCUCCCUCCUAAGGAGAAGACUGCGGAUUCGAGUCCCGUACGAAACG: the yeast fitness is at most 0.5.

Consider GUUCCGUUGGCGUAAUGGUAACGCGUCUCCCCCCUAAGGUGAAGAAUGCGGGUUCGAGUCCCGUUCGGAACG, for which the yeast fitness came out at 0.589.

With GUUGCAUUGGCGUAAUGGUAACACGUCUCCCUCCUAAGGAGAGGACUGCGGGUUCGAGUCCCGUACGGAACG, the yeast fitness was at most 0.5.

On to GUUCCGUUCGCGUAAUGGUAACGCGUCUCCCUCCUAAGGAGAAGACUGCGCGUUCGAAUCCCGUACGGAACG, for which the yeast fitness is at most 0.5.

GUUCCGUUGGUGUACUGGUAACGCGUAUCCCUCCUAAGCAGAAGACUGCGGGUUCGAGUCCCGUCCGGAACG: the yeast fitness is 0.531.

GUUGCGUUGGCGUAAUGGUAACGCGUCUCACUCCUAAGGAGAAGACUGCGGGUUCGAGUCCUGUACGGAACG: the yeast fitness stood at 0.526.

Regarding GUUCCGUUGGCGUAAUGGGAUCGCGUCUGCCUCCUAUGGAGAAGACUGCGGGUUCGAGUCCCGUACGGAACG, the yeast fitness is at most 0.5.

With GUGCCGUUGGCGUAAAGGUAACGCGUCUCCCUCCUAAGGAGAAGACUGCGGGUUCGAGUCCCGUGCGGAACG, the yeast fitness turned out to be 0.664.

Consider GUUCCGUGGGCGUAAUGGUAACGCGUCUCCCUCCGAAGGAGAAGACUGCGGGUUGGAGUCCCGUACGGAACG, for which the yeast fitness is at most 0.5.

As for GUUUCGUUGGCGUAACGGUAACGCGUCUCCCUCCUAAGGAGCAGACUGCGGGUUCGAGUCCCGUACGGAACG, the yeast fitness came to 0.579.

On to GUUCCGUUGGCGUAAUGGUAAUGCGUCUCACUCCUAAGGAGAAGACUGCGGGUUCGAGUCCCGUACGGAACG, for which the yeast fitness came out at 0.706.

In the case of GUUCCGUUGGCGUAAUGGUCACGUGUCUCCCUCCUAAGGAGAAGACAGCGGGUUCGAGUCCCGUACCGAACG, the yeast fitness was at most 0.5.

For the variant GUUCCGUUGGCGUAAUGGUAACGCGUCUCCCUCCUAAGGAGAAGACUGCGGAUUCGAGUCCCGUACGUAACG, the yeast fitness turned out to be 0.653.

For GUUCUGUUGGCGUAAUGGUAACGCGUCUCCCUCCUAAGGAGGAGACUGCGGGUUCGAGUCCCGUACGGAACG, the yeast fitness stood at 0.728.

Take GUUCCAUUGGCGUAAUGGUAACGCGUCUCCCUCCUAAGGAGAAGACUGCAGGUUCGAGUCCCGUUCGGAACG: the yeast fitness was at most 0.5.

For GUUCCGUUGGCGUAAUGGUAACGCGUCUCCGUCCUAAGGAGAAGACUGCGCGUUCGAGUCCCGUACGGAACG, the yeast fitness came to 0.756.

With GUUCCGUUGGCGUAAUGGUAACGCAUCUCCGUCCUAAGGAGAAGACUGCGGGUUCGAGUCCCGUACGGAGCG, the yeast fitness was found to be 0.642.

In the case of GUUCCGUUGGCGUAAUGGGAACGCGUCUCCCUCCUAAGGAGAAGACUGCGGGUUCGAGUCCCGUAUGGAACG, the yeast fitness was 0.831.

Turning to GUUCCAUUGGCGUAAUGGUAACGCGUCUCCCUCCUAAGGAGAAGACUGCGGGUUCGAGUGCCGUACAGAACG, the yeast fitness came to 0.53.

Turning to GUUCCGUUGGCGUAAUGGUAACGCGUCUCCCUCCUUAGGAGAAGACAGCGGGUUCGAGUCCCGUACGGAACG, the yeast fitness amounted to 0.697.

Consider GUUCCGUUGGCGUAAUGGUAACGCGUCUUCCUCCUAAGGAGAAGGCUGCGGGUUCGAGUCCCGUACGGAACG, for which the yeast fitness stood at 0.98.

Take GCUCCGUUGGCGUAAUGGUAACGCGUCUCCCUCCUUAGGAGAAGACUGCGGGUUCGAGUCCCGUACGGAACG: the yeast fitness was determined as 0.682.

For the variant GUUCCGUUGGCGUAAUGGUAACGCGUCACCCUCCUGAGGAGAAGACUGCGGCUUCGAGUCCCGUACGGAACG, the yeast fitness is at most 0.5.

On to GUUCCGUUGGCGUAAUGGAAACGCGUCUCCCUCCUAAGGAGAAGACUGCGGGUUCGAGUCGCGUACAGAACG, for which the yeast fitness was at most 0.5.

Take GUUGCGUUGGCGUAAUGGUAACGUGUCUCACUCCUAAGGAGAAGACUGCGGCUUCGAGUCCCGUACGGAACG: the yeast fitness is at most 0.5.

In the case of GUUUCGUUGGCGUAGUGGUAACGCGUCUCCCUCCUAAGGAGAAGACUGCGGGUUCGAGUGCCGUACGGAACG, the yeast fitness came to 0.537.

As for GUUCCGUUGGCGUAAUGGUAACGCGUCUCCCUCCUAAGGAGAAGACUGUGCGUUCGAGUCCCGUACGAAACG, the yeast fitness is at most 0.5.

Turning to GUUCCGUUGGCGUAAUGGGAACGCGUCUCCCUCCCAAGGUGAAGACUGCGGGUUCGAGUCCCGUACGGAACG, the yeast fitness is at most 0.5.

Consider GUUCCGUAGGCGUAAUGGUAACGCGUCUCCCUCCUAAGGAGAACACUGCGGGUUCGUGUCCUGUACGGAACG, for which the yeast fitness is at most 0.5.

Consider GUUCCGUUGGCGUCAUGGUAACGCGUCUCCCUCCUAAGGAGAAGUCUGCGGGUUCGAGUCCCGUACGGAACG, for which the yeast fitness was 0.717.

The values are drawn from the RNAGym collection of RNA variant scans (doi:10.1126/science.aae0568).
